ChEMBL document CHEMBL1138759, “Nonpeptide alphavbeta3 antagonists. Part 11: discovery and preclinical evaluation of potent alphavbeta3 antagonists for the prevention and treatment of osteoporosis” (J Med Chem, 2004)
pIC50: −log10 of the molar value.

Tests used:
[1] = Bioavailability in dog (dose 0.2 mg/kg i.v. and 1 mg/kg p.o.); format: ADME, organism-based, Canis lupus familiaris; conditions: in vivo, po
Outline: (§1)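 Dogs given compound in water at 0.2 mpk iv and 1 mpk po; oral bioavailability, plasma clearance and plasma half-life derived from plasma levels.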

Integrin alpha-V/beta-3 = Integrin alpha-V/beta-3 (Homo sapiens, UniProt P05106+P06756); assay: Inhibitory activity against alpha v beta-3 receptor using scintillation proximity assay (SPAV3); format: protein-complex assay
Integrin alpha-V/beta-3, sequence (P05106 27-788 limits assumed): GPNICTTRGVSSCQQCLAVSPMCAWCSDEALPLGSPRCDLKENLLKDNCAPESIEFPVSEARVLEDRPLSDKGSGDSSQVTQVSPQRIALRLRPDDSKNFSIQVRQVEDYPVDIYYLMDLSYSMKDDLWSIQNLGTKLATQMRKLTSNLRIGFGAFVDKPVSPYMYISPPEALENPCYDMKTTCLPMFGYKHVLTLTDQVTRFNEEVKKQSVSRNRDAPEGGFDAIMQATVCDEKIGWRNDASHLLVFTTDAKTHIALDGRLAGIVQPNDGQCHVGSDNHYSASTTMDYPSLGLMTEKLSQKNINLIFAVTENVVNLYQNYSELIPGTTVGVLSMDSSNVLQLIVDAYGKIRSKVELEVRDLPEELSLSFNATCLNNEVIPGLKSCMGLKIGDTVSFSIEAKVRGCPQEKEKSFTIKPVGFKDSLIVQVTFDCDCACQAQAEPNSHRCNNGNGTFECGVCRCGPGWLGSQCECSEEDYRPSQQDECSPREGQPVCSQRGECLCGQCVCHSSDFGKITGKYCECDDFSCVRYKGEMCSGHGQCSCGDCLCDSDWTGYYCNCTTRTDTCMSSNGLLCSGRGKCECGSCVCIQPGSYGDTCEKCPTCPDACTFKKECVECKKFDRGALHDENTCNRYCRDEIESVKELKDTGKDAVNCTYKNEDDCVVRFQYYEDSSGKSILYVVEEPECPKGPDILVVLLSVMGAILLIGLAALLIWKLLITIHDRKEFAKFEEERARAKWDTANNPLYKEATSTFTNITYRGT
Integrin alpha-V/beta-3, sequence (P06756 31-889 limits assumed): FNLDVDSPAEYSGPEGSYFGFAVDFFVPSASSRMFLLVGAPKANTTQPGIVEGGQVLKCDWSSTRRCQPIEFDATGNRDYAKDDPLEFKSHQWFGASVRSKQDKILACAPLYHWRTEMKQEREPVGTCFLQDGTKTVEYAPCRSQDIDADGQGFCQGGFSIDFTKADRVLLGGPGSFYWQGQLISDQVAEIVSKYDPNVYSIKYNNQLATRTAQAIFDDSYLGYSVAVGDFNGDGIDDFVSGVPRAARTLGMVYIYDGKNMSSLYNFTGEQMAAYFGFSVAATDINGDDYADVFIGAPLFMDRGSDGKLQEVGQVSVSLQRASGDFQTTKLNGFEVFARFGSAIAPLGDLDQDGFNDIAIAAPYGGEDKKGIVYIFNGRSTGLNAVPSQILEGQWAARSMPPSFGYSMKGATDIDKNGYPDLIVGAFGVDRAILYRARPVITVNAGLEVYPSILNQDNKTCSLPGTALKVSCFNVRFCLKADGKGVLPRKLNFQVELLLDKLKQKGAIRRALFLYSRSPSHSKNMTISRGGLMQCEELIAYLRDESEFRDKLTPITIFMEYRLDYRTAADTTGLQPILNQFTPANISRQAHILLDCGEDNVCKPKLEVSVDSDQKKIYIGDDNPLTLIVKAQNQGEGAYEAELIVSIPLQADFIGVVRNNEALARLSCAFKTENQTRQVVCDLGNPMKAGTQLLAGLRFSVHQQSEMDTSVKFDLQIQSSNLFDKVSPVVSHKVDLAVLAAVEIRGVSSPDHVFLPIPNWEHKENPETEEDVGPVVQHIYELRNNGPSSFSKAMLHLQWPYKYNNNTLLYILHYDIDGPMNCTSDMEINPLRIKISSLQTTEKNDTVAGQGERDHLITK
Integrin alpha-V/beta-3, sequence (P06756 891-1048 limits assumed): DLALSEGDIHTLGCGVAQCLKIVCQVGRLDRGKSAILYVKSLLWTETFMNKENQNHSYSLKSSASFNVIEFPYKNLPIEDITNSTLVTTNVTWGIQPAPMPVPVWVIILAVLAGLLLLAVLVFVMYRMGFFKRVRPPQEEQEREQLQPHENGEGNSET

[2] = Partition coefficient (logP); format: physicochemical; conditions: octanol/water
Outline: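 log P measured as partition between octanol and pH 7.4 buffer.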

[3] = Clearance value in dog at 0.2 mg/kg dose in intravenous and 1 mg/kg of peroral; format: ADME, organism-based, Canis lupus familiaris; conditions: in vivo; outline: as §1
[4] = h-Protein binding value of the compound; format: ADME; parameters: concentration or dose not given beside the values; conditions: human
Outline: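 Binding in human plasma determined by high-throughput ultrafiltration of diluted plasma in pH 7.4 buffer.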

[5] = Half life in dog at 0.2 mg/kg dose in intravenous and 1 mg/kg of peroral; format: ADME, organism-based, Canis lupus familiaris; conditions: in vivo; outline: as §1
[6] = Half life in rat at 0.5 mg/kg dose in intravenous and 1 mg/kg of peroral; format: ADME, organism-based; conditions: in vivo
[7] = Half life in monkey at 0.2 mg/kg dose in intravenous and 1 mg/kg of peroral; format: ADME, organism-based; conditions: cercopithecidae, in vivo
Rattus norvegicus [8] = assay: Effect on distal femoral metaphysis (DFM)-bone mineral density (BMD) in ovariectomized female rats; OVX + 5f dosed orally 1 mg/kg; format: functional; conditions: route oral
Outline: (§2)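 Female rats ovariectomized, then dosed orally q.d. at 1, 3 or 10 mg/kg starting within 24 h, for 28 days. Comparators were sham-operated rats, OVX rats on vehicle, and OVX rats on alendronate 0.003 mg/kg/d s.c. BMD (mg/cm2) measured at the distal femoral metaphysis, given as mean ± SEM. Groups compared by Kruskal–Wallis ANOVA with Student–Newman–Keuls post-hoc test.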

[9] = Clearance value in monkey at 0.2 mg/kg dose in intravenous and 1 mg/kg of peroral; format: ADME, organism-based; conditions: cercopithecidae, in vivo
Rattus norvegicus [10] = assay: Effect on distal femoral metaphysis (DFM)-bone mineral density (BMD) in ovariectomized female rats; OVX + 5f dosed orally 10 mg/kg; format: functional; conditions: route oral; outline: as §2
Rattus norvegicus [11] = assay: Effect on distal femoral metaphysis (DFM)-bone mineral density (BMD) in ovariectomized female rats; OVX + 5f dosed orally 3 mg/kg; format: functional; conditions: route oral; outline: as §2
[12] = Clearance value in rat at 0.5 mg/kg dose in intravenous and 1 mg/kg of peroral; format: ADME, organism-based; conditions: in vivo
[13] = Bioavailability in monkey (dose 0.2 mg/kg i.v. and 1 mg/kg p.o.); format: ADME, organism-based; conditions: cercopithecidae, in vivo, po
[14] = Bioavailability in rat (dose 0.5 mg/kg i.v. 1 mg/kg of p.o.); format: ADME, organism-based; conditions: in vivo, po
Rattus norvegicus [15] = assay: Effect on distal femoral metaphysis (DFM)-bone mineral density (BMD) in ovariectomized female rats; OVX + 5e dosed orally 30 mg/kg/d; conditions: route oral
Rattus norvegicus [16] = assay: Effect on distal femoral metaphysis (DFM)-bone mineral density (BMD) in ovariectomized female rats; OVX + 5e dosed orally 20 mg/kg/d; conditions: route oral

| SMILES | bioavailability [1] [%] | pIC50 (Integrin alpha-V/beta-3) | logP ([2]; read-out: logP) | clearance [3] [mL/min/kg] | Activity [4] [%] | half-life [5] [h] | other results |
| --- | --- | --- | --- | --- | --- | --- | --- |
| O=C(O)C[C@H](CCCCCCc1ccc2c(n1)NCCC2)c1ccc2c(c1)OCC2 | > 99 | 9.68 | 2.39 | 7.9 | 99.9 | 5.8 | – |
| CC(C)c1ncc([C@@H](CCCCCCc2ccc3c(n2)NCCC3)CC(=O)O)cn1 | – | 9.28 | 1.32 | – | 99 | – | – |
| Cc1ncc([C@@H](CCCCCCc2ccc3c(n2)NCCC3)CC(=O)O)cn1 | 83 | 10.10 | 0.43 | 2.5 | 96 | 9.5 | half-life [6]: 5.1 h; half-life [7]: 17 h; DFM (Rattus norvegicus [8]): 158.3 mg/cm2; clearance [9]: 4.5 mL/min/kg; DFM (Rattus norvegicus [10]): 176 mg/cm2; DFM (Rattus norvegicus [11]): 173 mg/cm2; clearance [12]: 3.6 mL/min/kg; bioavailability [13]: 75%; bioavailability [14]: 100% |
| O=C(O)C[C@H](CCCCCCc1ccc2c(n1)NCCC2)c1cncnc1 | 66 | 10.15 | 0.1 | 3.9 | 94 | 6.4 | half-life [6]: 4.5 h; DFM (Rattus norvegicus [15]): 153.2 mg/cm2; DFM (Rattus norvegicus [16]): 150.8 mg/cm2; half-life [7]: 2.3 h; clearance [9]: 19 mL/min/kg; clearance [12]: 30 mL/min/kg; bioavailability [13]: 46%; bioavailability [14]: 45% |
| O=C(O)CC(NC(=O)CCCCc1ccc2c(n1)NCCC2)c1cncnc1 (stereo not drawn) | 10 | – | -1.2 | 26 | 44 | – | – |
| COc1ncc([C@@H](CCCCCCc2ccc3c(n2)NCCC3)CC(=O)O)cn1 | 100 | 9.96 | 0.65 | 4.3 | 97 | 6.8 | – |
| COc1ccc([C@@H](CCCCCCc2ccc3c(n2)NCCC3)CC(=O)O)cn1 | 49 | 9.19 | – | 5.1 | 99.5 | 9.5 | logP [2]: 1.67 |

Continued, in another order:

| bioavailability [1] [%] | pIC50 (Integrin alpha-V/beta-3) | logP ([2]; read-out: logP) | clearance [3] [mL/min/kg] | Activity [4] [%] | half-life [5] [h] | SMILES | other results |
| --- | --- | --- | --- | --- | --- | --- | --- |
| – | 8.14 | – | – | – | – | O=C(O)CC(/C=C/CCCCc1ccc2c(n1)NCCC2)c1cccc(F)c1 (stereo not drawn) | – |
| – | 7.56 | – | – | – | – | O=C(O)C[C@H](NC(=O)CCCCc1ccc2c(n1)NCCC2)c1cccc(F)c1 | – |
| 65 | 9.70 | 2.39 | 3 | > 99.9 | 5 | O=C(O)C[C@H](CCCCCCc1ccc2c(n1)NCCC2)c1cnc2ccccc2c1 | – |
| – | 9.03 | – | – | – | – | O=C(O)CC(CCCCCCc1ccc2c(n1)NCCC2)c1cccc(F)c1 (stereo not drawn) | – |
